# High-throughput results as filed in PubChem.
# In the library only some 3.5% were active in any assay of this set; here they are far more common.
# MrgX1 agonist = human MrgX1 receptor agonism, primary screen; MrgX1-HEK293 cells, Fluo-4 calcium fluorescence, agonist mode; active compounds read high; AID 588627; 310,000 compounds, 0.44% hits; B-score at 10 µM;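 active means calcium response B-score plate-corrected fluorescence ratio at least 3 library SD, with starting fluorescence B-score inside 5 SD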
# Target sequence (Q96LB2 whole entry, looked up): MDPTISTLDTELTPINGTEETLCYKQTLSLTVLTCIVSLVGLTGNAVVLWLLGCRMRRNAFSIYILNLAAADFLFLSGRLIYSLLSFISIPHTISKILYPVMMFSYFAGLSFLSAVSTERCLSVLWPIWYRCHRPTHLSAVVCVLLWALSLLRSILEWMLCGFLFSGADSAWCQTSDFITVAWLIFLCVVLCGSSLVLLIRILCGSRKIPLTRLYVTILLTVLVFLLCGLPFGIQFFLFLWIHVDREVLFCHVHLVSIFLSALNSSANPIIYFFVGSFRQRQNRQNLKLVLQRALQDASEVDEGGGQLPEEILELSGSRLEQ
#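 System: HEK293 cells stably expressing human MrgX1 receptor; Dosing: test compound in the initial addition of three; Schedule: overnight plating, then 30 min 37 °C plus 30 min room-temperature dye loading; Detection: kinetic calcium dye fluorescence, Fluo-4 NW; Controls: per-plate positive and negative controls for Z′ factor.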
# MrgX1 PAM = allosterically activates human MrgX1 receptor signaling; Q96LB2; MrgX1-HEK293, Fluo-4 calcium flux, FDSS; active compounds read high; B-score at 10 µM; 310,000 compounds, 0.63% hits; AID 588675;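 active means plate-corrected calcium response at least 3 library SD above typical, normal starting fluorescence, not activating the receptor alone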;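 further: compound read alongside a low EC10 to EC30 dose of BAM8-22 agonist; peak minus trough fluorescence over baseline measured at the second addition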
# RGS4 block = inhibitors of human RGS4; P49798; HEK293 M3R/RGS4 inducible, Fluo-4 calcium flux; active compounds read high; triggered by carbachol at its EC20; B-score at 10 µM; 310,000 compounds, 0.45% hits; AID 463165;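 active means B-score, a plate-corrected calcium signal, over three deviations above library mean, with baseline fluorescence within five deviations of library mean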;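 further: RGS4 expression induced by doxycycline in cells with stable M3 receptor; B-score is computed from the integrated fluorescence ratio over baseline after carbachol; higher B-score means a larger calcium signal and so more RGS4 inhibition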
# Target sequence (P49798 whole entry, looked up): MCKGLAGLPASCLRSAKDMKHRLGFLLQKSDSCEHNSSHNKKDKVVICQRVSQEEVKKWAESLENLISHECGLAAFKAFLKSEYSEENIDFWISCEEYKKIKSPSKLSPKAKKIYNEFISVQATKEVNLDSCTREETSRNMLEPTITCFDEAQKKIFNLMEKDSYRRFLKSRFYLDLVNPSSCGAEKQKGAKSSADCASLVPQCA
# RGS4 pot = RGS4 potentiation or activation; HEK293 M3R/inducible RGS4, carbachol calcium flux Fluo4; active compounds read low; B-score at 10 µM; 310,000 compounds, 0.92% hits; AID 463111;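 active means B-score of the integrated calcium signal more than 4 SD below the library mean, with starting fluorescence not abnormally high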;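 further: negative B-score means reduced calcium response which marks RGS4 activation or potentiation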
#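 Assay system: HEK293 FlpIn-TREx cells, stable M3R, doxycycline-inducible RGS4 / Probe or stimulus: carbachol, ECmax concentration / Times: overnight RGS4 induction, 30 min dye load 37 °C, 20 min compound RT / Signal: kinetic calcium fluorescence imaging with Fluo4-AM dye, 2 µM / Measure: Agonist-evoked peak-minus-minimum fluorescence over baseline, integrated ratio, B score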
# MrgX1 antag = antagonists of human MrgX1 receptor. Q96LB2. MRGX1-HEK293 calcium flux, Fluo-4, BAM8-22 antagonism; active compounds read low. B-score at 10 µM. 310,000 compounds, 1.3% hits;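 active means calcium-response B-score plate-corrected more than 3 library SD below zero, starting fluorescence within 5 deviations, no agonist response on first addition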;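 further: peak minus trough fluorescence over baseline after final BAM8-22 challenge near maximal dose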
# Starred values were filed as active, the others as inactive; i = inactive; . = not tested or not shown.
SMILES,MrgX1 agonist,MrgX1 PAM,RGS4 block,RGS4 pot,MrgX1 antag
COc1cc(C(=O)COC(=O)c2cc([N+](=O)[O-])ccc2N2CCOCC2)ccc1OC(F)F,i,i,i,i,-6.2*
Cc1c(N=C/C=C/c2ccccc2)c(=O)n(-c2ccccc2)n1C,i,i,i,-8.7*,i
CCn1nc(C)cc1C(=O)N1CCCC(C(=O)c2ccc(OC)cc2C)C1 (configuration not stated),i,i,i,i,i
N#CC1=C(N)n2c(s/c(=C\c3cccs3)c2=O)=C(C#N)C1c1cccs1 (configuration not stated),i,i,i,i,-7.4*
COc1cccc(CC(=O)OCC(=O)N(C)CC(=O)Nc2ccc(Cl)c(C(F)(F)F)c2)c1,i,i,i,i,i
Cc1ccc(OCC(=O)NNC(=O)C2CCN(c3ncnc4sc(C)c(C)c34)CC2)cc1,i,i,i,i,i
O=C1c2ccccc2C(=O)C2OC12 (configuration not stated),43*,i,22*,i,i
COc1cccc(/C=C/C(=O)c2ccc(NC3=NCCCS3)cc2)c1,45*,i,i,i,i
C=CCN(CC=C)C(=S)NC(=O)/C=C/c1ccc(OC)cc1,i,8.9*,i,i,i
C/C(=N\NC(=O)CNC(=O)c1ccccc1Br)c1ccco1,i,i,i,i,i
CCCCc1c(C)nc2nc(SCc3ccc(Cl)cc3)[nH]n2c1=O,i,i,i,i,i
CC(=O)N/C(=C\c1ccccc1)C(=O)OCc1ccc(F)cc1,i,i,i,i,i
Cc1ccc(C)c(NC(=S)NC(NC(=O)Cc2cccc3ccccc23)C(Cl)(Cl)Cl)c1 (configuration not stated),i,i,i,i,-9.1*
O=C(/C=C/c1ccc([N+](=O)[O-])s1)N1CCCC1,i,i,i,i,-4.6*
CC1CCCN(C(=O)Cn2nnc(-c3ccccc3F)n2)C1 (configuration not stated),i,i,i,i,i
COc1ccc(/C=C/c2nc(-c3ccccc3O)n[nH]2)cc1,i,i,i,i,i
Cc1nnc(N/N=C/c2ccc(-c3ccc(Br)cc3)o2)n1N,i,i,i,i,i
CCN1CCN(S(=O)(=O)c2ccc(Cl)c(C(=O)NC(C)c3ccccc3Cl)c2)CC1 (configuration not stated),i,i,i,i,-5.4*
COC(=O)C/C=C/[C@@H](C)[C@@H](/C=N/O[C@@H](C)c1cn([C@H](CO)Cc2ccccc2)nn1)NS(=O)(=O)c1ccc(C)cc1,i,i,i,i,i
Cc1nc(NC(=O)c2ccc(Cl)cc2)sc1-c1csc(Nc2cccc(F)c2)n1,i,i,i,i,i
CCCCc1ccc(C2C(C#N)=C(N)SC(N)=C2C#N)s1,i,i,.,.,-9.6*
CC(=O)N1N=C(c2ccc(Cl)cc2)OC1c1ccc(C(C)C)cc1 (configuration not stated),i,i,i,-7.9*,i
Cc1cccc(NC(=O)c2ccc(S(=O)(=O)N(C)C)cc2)c1,i,i,i,i,i
CC(=O)N1CCN(S(=O)(=O)c2cccc(C(=O)Nc3ccccc3N3CCCC3)c2)CC1,i,i,i,i,i
O=C1Nc2ccc([N+](=O)[O-])cc2OC1CCN1CCCC1 (configuration not stated),i,12*,i,i,i
SMILES,MrgX1 agonist,MrgX1 PAM,RGS4 block,RGS4 pot,MrgX1 antag
Cc1ccc(N=C2SC(C(=O)Nc3ccc(OC(F)(F)F)cc3)C(N)=C2C(=O)Nc2c(C)cc(C)cc2C)cc1 (configuration not stated),i,10*,.,.,i
C[C@@H]1CCC[C@]2(O[C@H](CCO)C[C@@H](O)[C@@H]2O)O1,i,i,i,i,i
O=C(C1=C(O)C(=O)N(CC2CCCO2)C1c1ccccc1F)c1ccco1 (configuration not stated),i,i,i,i,i
CC1CCCN(CCOCCOc2ccc(Br)cc2Cl)C1 (configuration not stated),i,i,i,-7.5*,i
C[N+]1=C(/C=C/Nc2ccccc2Cl)C(C)(C)c2ccccc21,i,i,i,i,i
COc1ccc(Nc2cc3n(c(=O)n2)CCc2cc(OC)c(OC)cc2-3)cc1,i,i,i,i,i
COc1ccnc(Oc2ccccc2)c1C(=O)N/C=N/OCc1ccccc1F,i,i,i,i,-5.6*
N#Cc1cc2c(nc1SCc1ccc(Cl)cc1)CCCC2,i,i,i,-7*,i
c1cnc(N2CCN(c3nc4ccccc4n4cnnc34)CC2)nc1,i,i,i,i,i
COc1ccc(/C=C2\SC(=S)N(NS(=O)(=O)c3ccc(C)cc3)C2=O)c(OC)c1,i,i,i,-8.2*,i
COc1ccc(C(=O)C(CCCCC(CN(C)C)C(=O)c2ccc(OC)cc2)CN(C)C)cc1 (configuration not stated),i,i,i,i,i
Cc1c(Br)c([N+](=O)[O-])nn1CC(=O)NCc1ccccc1,i,i,i,i,i
C=CC[n+]1c(-c2ccc(C)cc2)csc1Nc1c(C)n(C)n(-c2ccccc2)c1=O,i,i,i,-7.9*,i
Brc1ccc(-c2ccc(/C=N/Nc3nc(N4CCOCC4)nc(N4CCOCC4)n3)o2)cc1,i,i,i,i,i
O=C(COc1ccccc1)NNC(=S)NC(=O)c1ccc(Cl)cc1Cl,98*,i,i,i,i
CC(C)NCC(O)COCCOc1ccc(C(C)(C)C)cc1 (configuration not stated),i,i,i,i,-5.2*
COC(CNC(=O)CCc1c(C)nc2c(c(C)nn2-c2ccc(C)cc2)c1C)OC,i,i,i,i,i
COCCN(C(=O)COC(=O)c1ccccc1NCc1ccco1)c1c(N)n(Cc2ccccc2)c(=O)[nH]c1=O,i,i,i,i,i
Cc1ccc(C(=O)c2c(C)oc3c2C(=O)C(=O)c2ccccc2-3)cc1,i,i,i,-7.5*,i
NCCCC(=O)N1c2ccccc2Sc2ccccc21,i,i,i,-7*,i
CCOC(=O)C1=C(C)N=c2s/c(=C\c3ccc(O)c([N+](=O)[O-])c3)c(=O)n2C1c1ccccc1OC (configuration not stated),i,i,i,i,-4.6*
